Data as given in ChEMBL document CHEMBL1150856, “Trypanocidal withanolides and withanolide glycosides from Dunalia brachyacantha” (2001).
Active and inactive are the calls of the source. The calls are words filed in the database; no cut-off is given here.

Tests used:
Leishmania donovani [1] = experiment: Antiparasitic activity against Leishmania donovani MHOM/IN/83/HS70 at 10 ug/mL after 72 hrs; type: functional
How it was run: (§1)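 Promastigotes at 50 000 parasites/mL, 27 °C, 72 h, with compound at final 50, 25, 10, 1 and 0.1 μg/mL. Compound dissolved in medium plus DMSO (final DMSO under 0.1%) and filter-sterilised (0.22 μm). Triplicate wells. Activity was judged by inverted phase-contrast microscopy of a culture drop against untreated and pentamidine controls.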

Trypanosoma cruzi [2] = experiment: Antiparasitic activity against Trypanosoma cruzi Tulahuen epimastigotes at 10 ug/mL after 48 hrs; type: functional
How it was run: (§2)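 Epimastigotes in LIT medium with 10% fetal calf serum, inoculum 10⁶ cells/mL, 28 °C. Samples were dissolved in DMSO and medium to final 50, 20, 10, 1 and 0.1 μg/mL (final DMSO under 0.5%). Triplicate. After 48 h, parasites were counted by haemocytometer and compared with untreated and pentamidine controls.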

Leishmania braziliensis [3] = experiment: Antiparasitic activity against Leishmania braziliensis MHOM/BR/75/M2903 at 10 ug/mL after 72 hrs; type: functional; how it was run: as §1
Leishmania amazonensis [4] = experiment: Antiparasitic activity against Leishmania amazonensis IFLA/BR/67/PH8 at 10 ug/mL after 72 hrs; type: functional; how it was run: as §1
Trypanosoma cruzi [5] = experiment: Antiparasitic activity against Trypanosoma cruzi Tulahuen epimastigotes at 50 ug/mL after 48 hrs; type: functional; how it was run: as §2
Leishmania amazonensis [6] = experiment: Antiparasitic activity against Leishmania amazonensis IFLA/BR/67/PH8 at 50 ug/mL after 72 hrs; type: functional, organism-based; how it was run: as §1
Trypanosoma cruzi [7] = experiment: Antiparasitic activity against Trypanosoma cruzi Tulahuen epimastigotes at 25 ug/mL after 48 hrs; type: functional
Leishmania amazonensis [8] = experiment: Antiparasitic activity against Leishmania amazonensis IFLA/BR/67/PH8 at 25 ug/mL after 72 hrs; type: functional, organism-based; how it was run: as §1
Leishmania braziliensis [9] = experiment: Antiparasitic activity against Leishmania braziliensis MHOM/BR/75/M2903 at 25 ug/mL after 72 hrs; type: functional, organism-based; how it was run: as §1
Leishmania braziliensis [10] = experiment: Antiparasitic activity against Leishmania braziliensis MHOM/BR/75/M2903 at 50 ug/mL after 72 hrs; type: functional, organism-based; how it was run: as §1
Leishmania donovani [11] = experiment: Antiparasitic activity against Leishmania donovani MHOM/IN/83/HS70 at 25 ug/mL after 72 hrs; type: functional, organism-based; how it was run: as §1
Leishmania donovani [12] = experiment: Antiparasitic activity against Leishmania donovani MHOM/IN/83/HS70 at 50 ug/mL after 72 hrs; type: functional, organism-based; how it was run: as §1
Staphylococcus aureus [13] = experiment: Antibacterial activity against Staphylococcus aureus ATCC 25923/6538 at 0.0625 mg/mL after 18 hrs; type: functional, organism-based
Escherichia coli = experiment: Antibacterial activity against Escherichia coli ATCC 8739 at 0.0312 mg/mL after 18 hrs; type: functional, organism-based
Leishmania amazonensis [14] = experiment: Antiparasitic activity against Leishmania amazonensis IFLA/BR/67/PH8 at 1 ug/mL after 72 hrs; type: functional; how it was run: as §1
Staphylococcus aureus [15] = experiment: Antibacterial activity against Staphylococcus aureus ATCC 25923/6538 at 0.0312 mg/mL after 18 hrs; type: functional, organism-based
Shigella flexneri [16] = experiment: Antibacterial activity against Shigella flexneri […] at 0.0312 mg/mL after 18 hrs; type: functional, organism-based
Trypanosoma cruzi [17] = experiment: Antiparasitic activity against Trypanosoma cruzi Tulahuen epimastigotes at 1 ug/mL after 48 hrs; type: functional; how it was run: as §2
Trypanosoma cruzi [18] = experiment: Antiparasitic activity against Trypanosoma cruzi Tulahuen epimastigotes at 0.1 ug/mL after 48 hrs; type: functional; how it was run: as §2
Leishmania donovani [19] = experiment: Antiparasitic activity against Leishmania donovani MHOM/IN/83/HS70 at 1 ug/mL after 72 hrs; type: functional; how it was run: as §1
Leishmania amazonensis [20] = experiment: Antiparasitic activity against Leishmania amazonensis IFLA/BR/67/PH8 at 0.1 ug/mL after 72 hrs; type: functional; how it was run: as §1
Leishmania braziliensis [21] = experiment: Antiparasitic activity against Leishmania braziliensis MHOM/BR/75/M2903 at 1 ug/mL after 72 hrs; type: functional; how it was run: as §1
Shigella flexneri [22] = experiment: Antibacterial activity against Shigella flexneri […] at 0.0625 mg/mL after 18 hrs; type: functional, organism-based
Leishmania braziliensis [23] = experiment: Antiparasitic activity against Leishmania braziliensis MHOM/BR/75/M2903 at 0.1 ug/mL after 72 hrs; type: functional; how it was run: as §1
Bacillus subtilis = experiment: Antibacterial activity against Bacillus subtilis ATCC 6633 at 0.0312 mg/mL after 18 hrs; type: functional, organism-based
Leishmania donovani [24] = experiment: Antiparasitic activity against Leishmania donovani MHOM/IN/83/HS70 at 0.1 ug/mL after 72 hrs; type: functional; how it was run: as §1

Row | Structure (SMILES) | Activity (Leishmania donovani [1]) | Activity (Trypanosoma cruzi [2]) | Activity (Leishmania braziliensis [3]) | Activity (Leishmania amazonensis [4]) | Activity (Trypanosoma cruzi [5]) | Activity (Leishmania amazonensis [6]) | Activity (Trypanosoma cruzi [7]) | Activity (Leishmania amazonensis [8]) | Activity (Leishmania braziliensis [9]) | Activity (Leishmania braziliensis [10]) | Activity (Leishmania donovani [11]) | Activity (Leishmania donovani [12]) | other results
1 | N=C(N)c1ccc(OCCCCCOc2ccc(C(=N)N)cc2)cc1 | Active | Active | Active | Active | – | – | – | – | – | – | – | – | –
2 | CC(=O)OC[C@]12CC[C@H]3[C@@H](C[C@H]4O[C@]45[C@@H](O)C=CC(=O)[C@]35C)[C@@H]1CC[C@@H]2[C@@](C)(O)[C@H]1CC(C)=C(C)C(=O)O1 | 75% | 0% | 50% | 75% | 50% | Active | 0% | Active | Active | Active | Active | Active | –
3 | CC(=O)OC[C@]12CC[C@H]3[C@@H](CC=C4[C@@H](O)C=CC(=O)[C@@]43C)[C@@H]1CC[C@@H]2[C@@](C)(O)[C@H]1CC(C)=C(C)C(=O)O1 | Active | 75% | Active | Active | Active | Active | Active | Active | Active | Active | Active | Active | Activity (Staphylococcus aureus [13]): inactive; Activity (Escherichia coli): inactive; Activity (Leishmania amazonensis [14]): 75%; Activity (Staphylococcus aureus [15]): inactive; Activity (Shigella flexneri [16]): inactive; Activity (Trypanosoma cruzi [17]): 0%; Activity (Trypanosoma cruzi [18]): 0%; Activity (Leishmania donovani [19]): 75%; Activity (Leishmania amazonensis [20]): 0%; Activity (Leishmania braziliensis [21]): 50%; Activity (Shigella flexneri [22]): inactive; Activity (Leishmania braziliensis [23]): 0%; Activity (Bacillus subtilis): inactive; Activity (Leishmania donovani [24]): 0%
